NSD2 inh: blocks human histone methyltransferase NSD2 | inhibition, % at 12.5 µM | NSD2 peptide methylation, AlphaScreen, 120 min | O96028 | actives 0.54% (n = 310,000); in the data active = inhibition above about 50%
LEDGF integ inh: blocks HIV-1 LEDGF/p75-dependent DNA integration. inhibition, % at 3.7 µM. TR-FRET IN-LEDGF/p75 DNA integration, Eu/Cy5. actives 0.64% (n = 370,000);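 active = inhibition above the screen-wide mean plus 3 SD, cut at about 13% in these data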;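 also: signal is the Cy5 over europium emission ratio at 671 and 618 nm; 0% = plate median of compound wells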
CASP6 VEID inh: inhibitors of human caspase-6 | AID 686996 | inhibition, % at 12.5 µM | purified caspase-6, Z-VEID-R110 cleavage fluorescence | actives 0.53% (n = 350,000);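 active = mean inhibition across replicates at least about 35%, with every replicate also reaching that limit, limit read from the data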;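 also: 0% = median of neutral control wells and 100% = no fluorescence left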
TDP2 inh: blocks human TDP2 phosphodiesterase activity | O95551 | recombinant TDP2, T5PNP hydrolysis, p-nitrophenol absorbance 415 nm | inhibition, % at 12.8 µM | actives 0.34% (n = 370,000) | AID 720702;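 active = inhibition above the mean of all tested compounds plus 3 SD, set per campaign, cut at about 25% in these data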;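 also: 0% = DMSO with enzyme and 100% = buffer with substrate but no TDP2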
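Incubation: 2 h at 37 °C; Test system: recombinant human TDP2; Quantity: enzyme 120 nM; Read-out basis: percent inhibition; Medium: 50 mM Tris-HCl pH 7.5 with Mg2+, KCl, DTT, BSA; Repeats: single replicate; Compound: 12.8 µM single point, 1% DMSO; Signal: epi absorbance; Reagent: 5 mM T5PNP chromogenic substrate; Benchmarks: no-enzyme high, DMSO-plus-enzyme low.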
UHRF1 MBD2 ctr: UHRF1 methyl-DNA binding inhibition. AID 687016. UHRF1 binding to methylated oligo, TR-FRET. inhibition, % at 4.4 µM. actives 0.75% (n = 370,000). Q96T88; in the data active = inhibition above about 21%;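 also: UHRF1 SRA domain binding a hemimethylated CpG hairpin DNA probe; 0% = median of test compound wells and 100% = reference inhibitor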
Target sequence (Q96T88 whole entry, looked up, the tested form may be a part): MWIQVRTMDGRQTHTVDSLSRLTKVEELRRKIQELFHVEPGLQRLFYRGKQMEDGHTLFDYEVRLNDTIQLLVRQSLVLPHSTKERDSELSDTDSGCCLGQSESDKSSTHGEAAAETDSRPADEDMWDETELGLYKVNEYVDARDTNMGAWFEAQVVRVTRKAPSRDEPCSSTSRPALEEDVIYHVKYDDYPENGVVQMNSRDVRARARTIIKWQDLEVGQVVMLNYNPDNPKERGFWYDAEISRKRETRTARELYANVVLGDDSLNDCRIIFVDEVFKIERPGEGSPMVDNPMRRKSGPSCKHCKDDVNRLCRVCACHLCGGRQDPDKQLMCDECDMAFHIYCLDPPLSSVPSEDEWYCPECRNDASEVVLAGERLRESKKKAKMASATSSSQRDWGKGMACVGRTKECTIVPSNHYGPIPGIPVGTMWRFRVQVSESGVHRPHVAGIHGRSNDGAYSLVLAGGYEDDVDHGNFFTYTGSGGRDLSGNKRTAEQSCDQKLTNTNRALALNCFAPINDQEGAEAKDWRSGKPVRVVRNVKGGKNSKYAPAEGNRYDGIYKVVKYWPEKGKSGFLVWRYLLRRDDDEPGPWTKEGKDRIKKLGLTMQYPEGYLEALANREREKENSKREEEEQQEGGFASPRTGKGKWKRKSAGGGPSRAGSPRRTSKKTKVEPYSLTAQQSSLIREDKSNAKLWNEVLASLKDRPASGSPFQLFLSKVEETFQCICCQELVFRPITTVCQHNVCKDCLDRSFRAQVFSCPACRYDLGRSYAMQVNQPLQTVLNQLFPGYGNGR
MBD2 inh: blocks human MBD2 binding to methylated DNA; actives 0.31% (n = 370,000); Q9UBB5; AID 686964; TR-FRET, MBD2 binding to methylated oligonucleotide; inhibition, % at 4.4 µM; in the data active = inhibition above about 13%
Active calls of the source: *; . = no result given. Shown are actives, neighbours in structure and some others; about 1.8% of the full set was active somewhere.

SMILES | NSD2 inh | LEDGF integ inh | CASP6 VEID inh | TDP2 inh | UHRF1 MBD2 ctr | MBD2 inh
O=C(NC1CC2CCC(C1)N2Cc1ccccc1)c1ccccc1Br (centres undefined) | 0 | 0 | 39* | 15 | -1 | -5
CCCc1nc2ccc(C)cn2c1Cc1ccccc1C(F)(F)F | . | 0 | -2 | 5 | 24* | 10
COCCNC(=O)COC(=O)c1cccnc1SC | -8 | 2 | 5 | -2 | 27* | -1
COC(=O)c1ccc2nc(C(C)(C)C)c(Cc3ccc(OC)cc3C)n2c1 | . | -1 | -1 | 7 | 22* | 9
CCOC(=O)c1sc2nc(OCc3cccnc3)cc(C)c2c1N | . | 0 | 30 | -5 | 55* | 25*
Cc1ccc([N+](=O)[O-])cc1-c1ccc(/C=N/NC(=O)CN2CCOCC2)o1 | 7 | 2 | 1 | -3 | 1 | -2
Cc1cccc(Nc2ccc([N+](=O)[O-])cc2C(=O)O)c1 | 17 | 8 | 4 | -20 | 23* | 5
CCOc1cc(CNc2ccc(N(C)C)cc2)cc(Br)c1OCC(=O)NC(C)(C)C | 6 | -3 | . | -4 | 3 | -1
Cc1cc(C)c(S(=O)(=O)/N=C2\C=C(Nc3ccc(C(=O)O)cc3)C(=O)c3ccccc32)c(C)c1 | . | 43* | -3 | 84* | 8 | -3
Cc1cccc(NC(=O)CSc2ccc(-c3ccc4c(c3)OCO4)nn2)c1C | -2 | 2 | . | 9 | 27* | 13
O=C(O)CN1C(=O)/C(=C\c2cc(Br)ccc2OCc2ccc([N+](=O)[O-])cc2)SC1=S | 6 | -1 | 55* | 3 | -4 | 2
COc1ccc(OC)c(NC(=O)c2cc(S(=O)(=O)NCc3ccco3)ccc2F)c1 | . | 0 | . | -8 | 1 | 5
Cc1cc(Br)c(NC(=O)Cn2c([N+](=O)[O-])cnc2C)cc1C | -3 | -2 | -4 | -6 | -1 | -3
CCc1ccc(N=C2NC(=O)/C(=C/c3cc(Br)c(OCC(=O)O)c(OC)c3)S2)cc1 | 11 | 0 | 64* | -7 | 5 | 9
CCOC(=O)c1c(NC(=O)C2c3ccccc3Oc3ccccc32)sc(C(N)=O)c1C | -1 | 0 | . | 2 | 22* | 5
COc1ccc(CNS(=O)(=O)NCc2ccc(OC)c(OC)c2)cc1OC | -1 | 2 | -2 | -3 | -1 | 1
c1ccc(CCNc2nc(-c3cccnc3)cs2)cc1 | 4 | -1 | -2 | -2 | 49* | -4
O=C(COC(=O)c1ccc[nH]c1=O)NC1CCCCCCC1 | -1 | 2 | -3 | 12 | 2 | 0
Cc1cc(C(=O)Nc2cccc3c2O[C@@H](CN(C)C(=O)Nc2c(C)noc2C)[C@H](C)CN([C@@H](C)CO)C3=O)n(C)n1 | . | . | 1 | . | . | .
O=c1cc(-c2ccccc2)oc2c1ccc1ccccc12 | . | -1 | 2 | -4 | -6 | -1
COc1ccc(O)c(/C=N/N2CCOCC2)c1 | -3 | -5 | -2 | -6 | 2 | 0
CCC(=O)N1[C@H](CO)[C@H](c2ccc(-c3cccc(OC)c3)cc2)[C@H]1CNC(C)=O | . | . | 0 | . | . | .
CCOC(=O)c1c(C)[nH]c(C(=O)N(C)CC(=O)Nc2ccc(OC)cc2)c1C | -2 | -5 | 0 | -4 | 21* | 0
CC(C)(C)S(=O)N1Cc2cc(C(=O)N3CCc4ccccc4C3)nc(-c3cccc(-c4cccnc4)c3)c2[C@@H]1CCO (some centres undefined) | . | -3 | 42* | 7 | -8 | -11
COc1ccccc1N1CCN(C(=O)CNC(=O)Cn2cnc3sc(C)c(C)c3c2=O)CC1 | 2 | 1 | -1 | -6 | 5 | 1
SMILES | NSD2 inh | LEDGF integ inh | CASP6 VEID inh | TDP2 inh | UHRF1 MBD2 ctr | MBD2 inh
O=C(NN1C(=O)CSC1=S)C(=O)NN1C(=O)CSC1=S | -340 | 29* | 51* | 1 | 19 | 4
CC(C)(C)OC(=O)COc1cccc(C(=O)CCN2CCOCC2)c1 | . | . | -1 | . | . | .
CN(C)CCNC(=O)c1ccccc1-c1ccccc1 | -7 | -3 | . | -2 | -2 | 0
O=C(NCCn1cc(SCC(=O)N2CCOCC2)c2ccccc21)c1ccccc1 | . | 1 | -1 | 8 | -2 | -5
Cc1cccc(C)c1-n1cccc1/C=C1\SC(=S)N(c2cccc(C(=O)O)c2)C1=O | 14 | 1 | 37* | -7 | 0 | 0
COc1ccc(-c2[nH][nH]c(=O)c2NC(=O)c2ccccc2Br)cc1 | . | -1 | 2 | -13 | -8 | -2
Cc1noc(C)c1-c1ccc(C(=O)NCC2CC2)c2occc12 | 0 | 0 | 3 | 2 | -1 | 0
CO[C@@H]1CN(C)C(=O)c2ccc(NS(C)(=O)=O)cc2OC[C@H](C)N(CC2CCOCC2)C[C@H]1C | . | . | 3 | . | . | .
CC(=O)c1sc(NC(=O)c2cc(-c3ccccc3)nn2-c2ccccc2)nc1C | -1 | 0 | 1 | 2 | 9 | 3
CN(CC(=O)N1CCN(c2ccccc2)CC1)S(=O)(=O)c1cnc[nH]1 | 0 | 2 | . | -3 | 29* | -2
Cc1noc(C)c1S(=O)(=O)Nc1ccc2c(c1)CC(=O)N([C@@H](C)CO)C[C@@H](C)[C@@H](CN(C)C(=O)NC(C)C)O2 | . | . | 0 | . | . | .
CN(C)C(=O)C[C@@H]1CC[C@H]2[C@H](COc3ccc(NC(=O)c4cnccn4)cc3C(=O)N2C)O1 | . | . | -1 | . | . | .
CCOC(=O)COc1c(/C=N\OC)cc(Cl)cc1OC | -4 | 1 | 2 | -12 | 5 | 2
CCCCNc1cccc2c1S(=O)(=O)N[C@H](C)CO2 | . | -2 | 2 | 13 | 22* | 9
O=[N+]([O-])c1cc([N+](=O)[O-])c2cc(-c3cccnc3)[nH]c2c1 | -1 | 4 | 0 | 26* | -9 | 1
COC(=O)CSC1=C(C#N)C(c2ccc(Cl)cc2)C(C(=O)OC)C(=O)N1 (centres undefined) | 0 | 1 | . | 14 | 23* | 11
O=C(C[C@@H]1C[C@@H]2c3cc(NC(=O)C4CCC4)ccc3O[C@@H]2[C@H](CO)O1)NCCc1ccccc1 | . | . | 3 | . | . | .
COc1ccccc1COCC(O)CN(Cc1ccco1)Cc1ccccc1O (centres undefined) | -1 | -1 | . | -1 | 25* | 1
COCCCN1C(=O)C(=O)/C(=C(/O)c2ccccc2)C1c1ccc(N(C)C)cc1 (centres undefined) | 0 | 2 | 29 | -4 | -1 | 2
CC(C)CC#Cc1ccc2c(c1)O[C@@H](CN(C)S(=O)(=O)c1cccc(F)c1)[C@H](C)CN([C@@H](C)CO)S2(=O)=O | . | . | 2 | . | . | .
O=C(NCCNCc1ccccc1)c1ccco1 | 3 | 11 | 64* | 9 | 9 | -5
COc1cc2cc(C)c(SCC(=O)N3c4ccccc4Sc4ccccc43)nc2cc1OC | -1 | . | . | . | . | .

Screening results: PubChem BioAssay, several laboratories
